# Test results taken from ChEMBL document CHEMBL1125540, “Antiviral and antitumor structure-activity relationship studies on tetracyclic eudistomines” (1992).
# Assays:
# Assay type in all cases: functional
# [1] = Evaluation for antiviral activity against herpes simplex virus-1(F) in primary rabbit kidney cell cultures(PRK) (Concentration required to reduce virus-induced cytopathogenicity by 50%); details: Oryctolagus cuniculus
# HeLa [2] = experiment: Evaluation for antiviral activity against vesicular stomatitis virus in HeLa cell cultures (Concentration required to reduce virus-induced cytopathogenicity by 50%); details: Homo sapiens
# Procedure, shortened: (§1)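 HeLa cultures were infected with respiratory syncytial, vesicular stomatitis, Coxsackie B4 or polio-1 virus. The antiviral end-point is 50% reduction of virus-induced cytopathogenicity. Cytotoxicity is the minimum concentration producing microscopically detectable alteration of normal cell morphology.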
# Vero [3] = experiment: Evaluation for antiviral activity against Sindbis virus in Vero cell cultures (Concentration required to reduce virus-induced cytopathogenicity by 50%); details: Chlorocebus sabaeus
# Procedure, shortened: (§2)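 Vero cultures were infected with parainfluenza-3, reovirus-1, Sindbis, Coxsackie B4 or Semliki forest virus. Values are concentrations giving 50% reduction of virus-induced cytopathogenicity, or a microscopically detectable alteration of normal cell morphology for cytotoxicity. Each is the average of two separate experiments.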
# Vero [4] = experiment: Evaluation for antiviral activity against forest virus in Vero cell cultures (Concentration required to reduce virus-induced cytopathogenicity by 50%); details: Chlorocebus sabaeus; procedure, shortened: as §2
# [5] = Evaluation in PRK cell cultures for cytotoxicity that is to cause microscopically detectable alteration of normal cell morphology; details: Oryctolagus cuniculus
# HeLa [6] = experiment: Evaluation for antiviral activity against polio virus-1 in HeLa cell cultures (Concentration required to reduce virus-induced cytopathogenicity by 50%); details: Homo sapiens; procedure, shortened: as §1
# MOLT-4F = experiment: Inhibitory effect on the proliferation of human T-lymphoblast cells (Molt-4F); details: read-out: ID50 (the source's name)
# Procedure, shortened: (§3)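 Proliferation assay in murine leukemia L1210, human T-lymphoblast Molt-4F and human T-lymphocyte MT-4 cells. ID50 is the dose inhibiting tumor cell proliferation by 50%, expressed in μg/mL.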
# [7] = Evaluated for antiviral activity against herpes simplex virus-1(KOS) in primary rabbit kidney cell cultures(PRK) (Concentration required to reduce virus-induced cytopathogenicity by 50%); details: Oryctolagus cuniculus
# HeLa [8] = experiment: Evaluation for antiviral activity against Coxsackie virus B4 in HeLa cell cultures (Concentration required to reduce virus-induced cytopathogenicity by 50%); details: Homo sapiens; procedure, shortened: as §1
# [9] = Evaluation for antiviral activity against herpes simplex virus-2(Lyons) in primary rabbit kidney cell cultures(PRK) (Concentration required to reduce virus-induced cytopathogenicity by 50%); details: Oryctolagus cuniculus
# L1210 = experiment: Inhibitory effect on the proliferation of murine leukemia cells (L1210); details: Mus musculus, read-out: ID50 (the source's name); procedure, shortened: as §3
# [10] = Evaluation for antiviral activity against herpes simplex virus-2(G) in primary rabbit kidney cell cultures(PRK) (Concentration required to reduce virus-induced cytopathogenicity by 50%); details: Oryctolagus cuniculus
# MT4 = experiment: Inhibitory effect on the proliferation of human T-lymphocyte (MT-4); details: read-out: ID50 (the source's name); procedure, shortened: as §3
# [11] = Evaluation for antiviral activity against vesicular stomatitis virus in primary rabbit kidney cell cultures(PRK) (Concentration required to reduce virus-induced cytopathogenicity by 50%); details: Oryctolagus cuniculus
# HeLa [12] = experiment: Evaluation in HeLa cell cultures for cytotoxicity that is to cause microscopically detectable alteration of normal cell morphology; details: Homo sapiens; procedure, shortened: as §1
# Vero [13] = experiment: Evaluation for antiviral activity against parainfluenza-3 virus in Vero cell cultures (Concentration required to reduce virus-induced cytopathogenicity by 50%); details: Chlorocebus sabaeus; procedure, shortened: as §2
# [14] = Evaluation for antiviral activity against herpes simplex virus-1(TK-) (B2006) in primary rabbit kidney cell cultures(PRK) (Concentration required to reduce virus-induced cytopathogenicity by 50%); details: Oryctolagus cuniculus
# Vero [15] = experiment: Evaluation for antiviral activity against Coxsackie virus B4 in Vero cell cultures (Concentration required to reduce virus-induced cytopathogenicity by 50%); details: Chlorocebus sabaeus; procedure, shortened: as §2
# Vero [16] = experiment: Evaluation for antiviral activity against reo virus-1 in Vero cell cultures (Concentration required to reduce virus-induced cytopathogenicity by 50%); details: Chlorocebus sabaeus; procedure, shortened: as §2
# [17] = Evaluation for antiviral activity against herpes simplex virus-1 (McIntyre) in primary rabbit kidney cell cultures(PRK) (Concentration required to reduce virus-induced cytopathogenicity by 50%); details: Oryctolagus cuniculus
# [18] = Evaluation for antiviral activity against vaccinia virus in primary rabbit kidney cell cultures(PRK) (Concentration required to reduce virus-induced cytopathogenicity by 50%); details: Oryctolagus cuniculus
# Vero [19] = experiment: Evaluation in Vero cell cultures for cytotoxicity that is to cause microscopically detectable alteration of normal cell morphology; details: Chlorocebus sabaeus; procedure, shortened: as §2
# HeLa [20] = experiment: Compound was evaluated for antiviral activity against respiratory syncitial virus (long) in HeLa cell cultures (Concentration required to reduce virus-induced cytopathogenicity by 50%); details: Homo sapiens; procedure, shortened: as §1
# [21] = Evaluation for antiviral activity against herpes simplex virus-2(196) in primary rabbit kidney cell cultures(PRK) (Concentration required to reduce virus-induced cytopathogenicity by 50%); details: Oryctolagus cuniculus
# MDCK = experiment: Compound was evaluated in MDCK cell cultures for cytotoxicity that is to cause microscopically detectable alteration of normal cell morphology; details: Canis lupus familiaris
# Procedure, shortened: (§4)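 Influenza A and B virus replication in MDCK cultures. Antiviral value is the concentration giving 50% reduction of virus-induced cytopathogenicity. Cytotoxicity is the concentration causing a microscopically detectable change in normal cell morphology.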
# Influenza B virus = experiment: Concentration required to reduce influenza virus B (singapore) induced cytopathogenicity by 50%; procedure, shortened: as §4
# Influenza A virus = experiment: Concentration required to reduce influenza virus A (ishikawa) induced cytopathogenicity by 50%; procedure, shortened: as §4
SMILES,MIC [1] [µg/mL],MIC (HeLa [2]) [µg/mL],MIC (Vero [3]) [µg/mL],MIC (Vero [4]) [µg/mL],MCC [5] [µg/mL],MIC (HeLa [6]) [µg/mL],MIC [7] [µg/mL],MIC (HeLa [8]) [µg/mL],MIC [9] [µg/mL],MIC [10] [µg/mL],MIC [11] [µg/mL],MCC (HeLa [12]) [µg/mL],MIC (Vero [13]) [µg/mL],MIC [14] [µg/mL],MIC (Vero [15]) [µg/mL],MIC (Vero [16]) [µg/mL],MIC [17] [µg/mL],MIC [18] [µg/mL],MCC (Vero [19]) [µg/mL],MIC [21] [µg/mL],further results
COc1ccc2[nH]c3c(c2c1)CCN1OCSC[C@@H](N)[C@H]31,> 4,> 1,> 1,> 1,> 10,> 1,> 4,> 1,> 4,> 4,> 4,4,> 1,> 4,> 1,> 1,> 4,> 4,> 2.5,> 4,IC50 (MOLT-4F): 0.94 µg/mL; IC50 (L1210): 6.54 µg/mL; IC50 (MT4): 1.99 µg/mL; MIC (HeLa [20]): > 1.6 µg/mL
Cn1c2c(c3ccccc31)CCN1OCSC[C@@H](N)[C@H]21,–,> 10,> 10,> 10,40,> 10,> 10,> 10,> 10,–,> 10,> 10,> 10,–,> 10,> 10,–,> 10,> 40,–,–
N[C@@H]1CSCON2CCc3c([nH]c4ccccc34)[C@@H]12,> 10,> 10,> 10,> 10,40,> 10,> 10,> 10,> 10,> 10,> 10,> 10,> 10,> 10,> 10,> 10,> 10,> 10,40,> 10,MCC (MDCK): 15 µg/mL; IC50 (MOLT-4F): 5.14 µg/mL; IC50 (L1210): 17.4 µg/mL; IC50 (MT4): 4.5 µg/mL; MIC (Influenza B virus): > 8 µg/mL; MIC (HeLa [20]): > 8 µg/mL; MIC (Influenza A virus): > 8 µg/mL
Cn1c2c(c3ccccc31)CCN1OCSC[C@@H](N)[C@@H]21,2,7,2,2,> 40,2,3,7,0.7,0.7,7,> 10,0.7,7,0.7,1,0.7,1.5,> 20,1,IC50 (MOLT-4F): 0.37 µg/mL; IC50 (L1210): 0.56 µg/mL; IC50 (MT4): 0.69 µg/mL
COc1ccc2[nH]c3c(c2c1)CCN1OCSC[C@@H](N)[C@@H]31,0.07,0.02,0.02,0.07,> 1,0.02,0.045,0.02,0.04,0.02,0.02,0.4,–,0.04,0.07,0.07,0.02,0.02,> 1,0.02,MCC (MDCK): 0.8 µg/mL; IC50 (MOLT-4F): 0.0062 µg/mL; IC50 (L1210): 0.005 µg/mL; IC50 (MT4): 0.005 µg/mL; MIC (Influenza B virus): > 0.32 µg/mL; MIC (HeLa [20]): 0.15 µg/mL; MIC (Influenza A virus): > 0.32 µg/mL
N[C@H]1CSCON2CCc3c([nH]c4ccccc34)[C@@H]12,2,7,20,10,> 10,> 10,2,> 10,2,2,2,40,7,7,7,20,2,2,40,2,MCC (MDCK): 40 µg/mL; IC50 (MOLT-4F): 1.54 µg/mL; IC50 (L1210): 1.24 µg/mL; MIC (Influenza B virus): 3 µg/mL; MIC (HeLa [20]): 3 µg/mL; MIC (Influenza A virus): 3 µg/mL
C[C@@H]1CSCON2CCc3c([nH]c4ccccc34)[C@H]12,–,> 40,20,> 40,> 100,> 40,> 100,> 40,–,> 100,> 100,40,> 40,–,20,> 40,–,> 100,> 100,–,–
O[C@@H]1CSCON2CCc3c([nH]c4ccccc34)[C@@H]12,–,> 100,20,> 40,> 100,> 100,> 100,> 40,–,> 100,> 100,100,> 40,–,> 40,> 40,–,> 100,> 100,–,MCC (MDCK): 3 µg/mL; MIC (Influenza B virus): > 1.6 µg/mL; MIC (Influenza A virus): > 1.6 µg/mL
c1ccc2c3c([nH]c2c1)C1CCSCON1CC3 (configuration not stated),–,> 10,> 10,> 10,> 200,> 10,–,> 10,> 100,> 100,> 100,> 40,> 10,> 100,> 10,> 10,> 100,> 100,> 40,> 100,MCC (MDCK): 80 µg/mL; IC50 (MOLT-4F): 18.3 µg/mL; IC50 (L1210): 24.9 µg/mL; IC50 (MT4): 96 µg/mL; MIC (Influenza B virus): > 40 µg/mL; MIC (HeLa [20]): > 8 µg/mL; MIC (Influenza A virus): > 40 µg/mL
Nc1nccc2c1ncn2[C@@H]1C[C@H](CO)[C@@H](O)[C@H]1O [3-DEAZAARISTEROMYCIN A],> 200,2,20,> 400,> 400,> 400,> 200,> 400,> 200,> 200,2,> 400,2,150,20,2,> 200,0.7,> 400,> 200,–
O=c1[nH]c(=O)n([C@H]2C[C@H](O)[C@@H](CO)O2)cc1/C=C/Br [BRIVUDINE],0.02,> 400,> 400,> 400,> 400,> 400,–,> 400,70,7,> 200,> 400,> 400,150,> 400,> 400,0.02,7,> 400,70,–
NC(=O)c1ncn([C@@H]2O[C@H](CO)[C@@H](O)[C@H]2O)n1 [RIBAVIRIN],> 200,20,40,40,> 400,70,> 200,70,> 200,> 200,> 400,> 400,20,> 200,70,70,> 200,20,> 400,> 200,MCC (MDCK): > 200 µg/mL; MIC (Influenza B virus): 15 µg/mL; MIC (HeLa [20]): 3 µg/mL; MIC (Influenza A virus): 15 µg/mL
